L major viab: reduces viability of Leishmania major promastigotes. AID 1063. inhibition, % at 10 µM. resazurin fluorescence viability. 9% of 200,000 active;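 further: promastigotes grown with compound for 44 hours at 28 °C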
Diaph act CS: diaphorase activation or chemical reduction counter-screen | Diaphorase/resazurin coupled assay, resorufin fluorescence, 16 min; active compounds read high; 1 = vehicle wells, 0 = NADH-free wells | activation factor at 20 µM | 0.005% of 190,000 active | AID 1229;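 active means diaphorase activity raised at least twofold by the compound at 20 µM; inactive means activation factor below 2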
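Material: Clostridium kluyveri diaphorase, purified enzyme; Quantity: enzyme 0.07 U/mL final; Medium: HEPES pH 7.4 buffer with MgCl2 and Tween 20; Dosing: single compound dose of 20 µM, 1% DMSO final; Schedule: 16 min reaction at room temperature; Measured by: red resorufin fluorescence at 544/590 nm excitation/emission.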
Diaph inh CS: inhibits diaphorase or chemically oxidizes, flagging diaphorase assay artifacts | diaphorase resazurin-to-resorufin fluorescence, NADH, 16 min; bacterial (C. kluyveri) enzyme, not human | inhibition, % at 20 µM | 0.69% of 190,000 active;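 active means primary screen inhibition at 20 µM above a set limit, cut at about 50% in these data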
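Assay system: diaphorase enzyme from Clostridium kluyveri; Input: enzyme working solution with 0.14 U/mL diaphorase; Timing: 16 min at room temperature; Technique: resorufin fluorescence, excitation 544 nm, emission 590 nm; Benchmarks: positive control minus NADH, DMSO neutral control.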
WT yeast gro inh: growth inhibition of WT yeast, mitochondrial fusion screen | 2.1% of 190,000 active | mitochondrial fusion phenotypic screen, WT strain | inhibition, % at 10 µM; in the data active means inhibition above about 58%; tested in S. cerevisiae
G6PDH CS: counter-screen for G6PDH assay hits: L. mesenteroides G6PDH inhibition | Purified L. mesenteroides G6PDH, diaphorase/resazurin coupled fluorescence, 45 min | inhibition, % at 5 µM | 0.12% of 200,000 active | AID 1020
Of the large screens only hits and unclear results are named; the others gave an inactive call. A selection: hits, their analogues and other compounds. The true share with any hit is near 11%. Unless noted, no stated cut-off is given here; in the data, active means inhibition above about 50%; inactive means the rest.

CCOC(=O)CN1C(=O)C(Sc2n[nH]c(-c3ccccc3)n2)CCc2ccccc21 (stereo not drawn)	none
COc1cc2c(cc1NC(=O)CSc1nccn1C)oc1ccccc12	none
O=C(COc1ccccc1Br)N1CCN(c2ccccc2)CC1	none
COCCN1Cc2cccc(C(=O)NC(C)c3cccs3)c2C1=O (stereo not drawn)	none
O=C(C1=C[C@H](C2CC2)C[C@H](OCc2ccc(CO)cc2)O1)N1CCOCC1	none
CCC(=O)N1CCN(c2ccc(NC(=O)COc3ccccc3Cl)cc2)CC1	none
Cc1cccc(NS(=O)(=O)c2cc(C(=O)N3CCc4ccccc4C3)ccc2Cl)c1C	L major viab 97
CN(C)Cc1c(O)ccc2c3c(c(=O)oc12)CCCCC3	none (no result: WT yeast gro inh)
Cc1cc2oc(C(=O)N(Cc3ccccc3)C3CCS(=O)(=O)C3)cc(=O)c2cc1Cl (stereo not drawn)	L major viab 50
O=C(CN(C(=O)CCC(=O)Nc1nccs1)c1ccc(F)c(Cl)c1)NCc1ccco1	L major viab 89.6
O=S(=O)(N/N=C\C=C\c1ccccc1)c1ccc(Br)cc1	L major viab 97
O=C(CSC1=NCCN1)NC(c1ccccc1)c1ccccc1	L major viab 94
O=C(Cc1ccc([N+](=O)[O-])cc1)N/N=C/c1ccc([N+](=O)[O-])o1	L major viab 100
CN(CC(CC(=O)Nc1nncs1)c1ccccc1)S(=O)(=O)c1ccc(Br)cc1 (stereo not drawn)	none
CC(=O)Nc1ccc(Nc2ccc(S(=O)(=O)C(F)(F)F)cc2[N+](=O)[O-])cc1	L major viab 56.3
Cc1cccc(Cn2c(O)c(N=NC(=S)Nc3ccccc3F)c3ccccc32)c1	L major viab 97
Cc1cc(C)c(S(=O)(=O)N(CC(=O)O)CC(=O)O)c(C)c1	none
COc1cc(NC(=O)CSc2ncnc3scc(-c4ccccc4)c23)c(C(=O)O)cc1OC	none
CCN(Cc1ccccc1)C1CCN(Cc2ccc(SC)cc2)CC1	L major viab 85
O=C(CN(C(=O)CCC(=O)Nc1nccs1)c1ccc(F)cc1)NCc1ccco1	none
CCCN1CCC(=NNc2ccc(S(=O)(=O)N(CC)CC)cc2[N+](=O)[O-])CC1	L major viab 100
O=C(c1ccc2c(c1)OCO2)[C@@H]1[C@@H]2C(=O)N(C3CCCCC3)C(=O)[C@@H]2C2c3ccccc3C=CN21 (stereo partly drawn)	none
Cc1ccc(C(=O)/C=C/C(=O)c2ccc(C)cc2)cc1	L major viab 100.6
Cc1ccc(Nc2nc(-c3c(C)nc4ccccn34)cs2)cc1	L major viab 93, WT yeast gro inh 71
COc1ccccc1NC(=O)C1=C(C)Nc2nnnn2C1c1ccccn1 (stereo not drawn)	L major viab 85 (no result: WT yeast gro inh)
Cn1c(=O)c2c(nc(CN3CCc4ccccc4C3)n2Cc2ccc(F)cc2)n(C)c1=O	none (no result: Diaph act CS, Diaph inh CS, WT yeast gro inh, G6PDH CS)
O=C(NCC(=O)N(CC1CCCO1)C1(C(=O)NC2CCCCC2)CCCCC1)c1ccccc1 (stereo not drawn)	none
CCOC(=O)N/N=C/c1c(F)c(F)c(F)c(F)c1F	L major viab 65
CCOC(=O)N1CCC(N2C(=O)c3ccccc3C2Nc2ccccc2)CC1 (stereo not drawn)	none
Cc1ccc(N2C(=S)N=C(Nc3ccccc3C)C23CCOC(C)(C)C3)cc1 (stereo not drawn)	none
CCOc1cc(/C=C(\CC(=O)O)c2nc3ccccc3s2)ccc1OC	L major viab 98
CCCCNC(=O)COC(=O)c1ccc(NS(=O)(=O)c2ccc3c(c2)OCCO3)cc1	none
CCOc1ccc(NC(=O)COC(=O)c2cccnc2)cc1	none
Fc1ccc2nc(Nc3nc4cc5c(cc4s3)OCO5)sc2c1	none
O=C(Cn1sc2ccccc2c1=O)NC12CC3CC(CC(C3)C1)C2	L major viab 100.4
CC(=O)Cn1c(CN2CC(C)CC(C)C2)nc2c1c(=O)n(C)c(=O)n2C (stereo not drawn)	none
CCC(C)(C)n1nnnc1CN(Cc1cccs1)Cc1cc2cc(OC)ccc2[nH]c1=O	none (no result: L major viab)
CCOc1ccc(CC(=O)NCC2(N3CCCCC3)CCCCC2)cc1	none
O=C(Nc1cc(Cl)ccc1O)c1snnc1-c1ccccc1	none
O=C(NCc1ccc2c(c1)OCO2)C1CCCN1C(=O)Nc1ccc(F)cc1 (stereo not drawn)	L major viab 92
C=CCc1c(C)[nH]c2c(OC)cccc2c1=S	L major viab 76, WT yeast gro inh 67
Cc1ccc(CNC(=O)CNC(=S)N(Cc2ccccc2)Cc2cccnc2)cc1	L major viab 97
COCCSc1nc2sc3c(c2c(=O)n1-c1ccccc1)CCN(C)C3	L major viab 100
CN(NS(=O)(=O)c1ccc(Cl)cc1)c1ncc(C(F)(F)F)cc1Cl	none

Bioassay records: PubChem, several laboratories
